Results as given in ChEMBL document CHEMBL1122861, “Synthesis and activity profiles of novel cyclic opioid peptide monomers and dimers” (J Med Chem, 1985).
Where a SMILES comes first, the peptide text is derived from it. Bridges are numbered along the chain shown (N, C = ends). [ ]: non-standard residue; d: D form. Orn = NCCC[C@H](N)C(=O)O

Legend:
Mu-type opioid receptor = Mu-type opioid receptor (Rattus norvegicus, UniProt P33535); assay: Evaluated for its ability to displace [3H]DAGO binding to Opioid receptor mu 1 from rat brain homogenate; format: tissue-based
Mu-type opioid receptor, sequence (P33535 whole entry): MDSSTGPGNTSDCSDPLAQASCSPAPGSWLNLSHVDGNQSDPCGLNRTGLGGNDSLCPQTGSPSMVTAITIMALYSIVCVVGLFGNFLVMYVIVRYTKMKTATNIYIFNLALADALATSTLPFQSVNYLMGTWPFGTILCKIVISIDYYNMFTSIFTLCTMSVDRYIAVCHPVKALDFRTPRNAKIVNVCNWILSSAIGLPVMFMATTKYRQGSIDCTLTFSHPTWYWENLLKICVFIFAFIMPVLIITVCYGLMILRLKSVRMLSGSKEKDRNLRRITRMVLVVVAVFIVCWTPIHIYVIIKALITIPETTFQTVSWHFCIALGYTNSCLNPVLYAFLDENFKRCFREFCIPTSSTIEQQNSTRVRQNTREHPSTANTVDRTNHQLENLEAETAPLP

[1] = molecular target: Delta-type opioid receptor (Rattus norvegicus, UniProt P33533); assay: Displacement of [3H]DSLET from Opioid receptor delta 1 from rat brain homogenate; format: tissue-based
Delta-type opioid receptor, sequence (P33533 whole entry): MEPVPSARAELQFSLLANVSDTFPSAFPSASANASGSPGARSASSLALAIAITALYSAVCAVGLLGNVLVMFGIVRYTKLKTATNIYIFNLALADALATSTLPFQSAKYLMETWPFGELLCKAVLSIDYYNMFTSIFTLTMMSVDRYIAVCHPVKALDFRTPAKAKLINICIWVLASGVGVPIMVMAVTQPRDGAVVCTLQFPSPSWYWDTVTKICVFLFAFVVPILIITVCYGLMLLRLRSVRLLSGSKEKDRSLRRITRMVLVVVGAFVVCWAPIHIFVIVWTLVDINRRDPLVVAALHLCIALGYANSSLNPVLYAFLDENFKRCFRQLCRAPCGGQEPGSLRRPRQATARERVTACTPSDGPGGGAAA

Mus musculus = organism: Mus musculus; assay: Tested for inhibition of electrically evoked contractions of the mouse vas deferens(MVD).; format: functional
Procedure, shortened: (§1)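 Isolated tissue bioassay, electrically evoked contractions; inhibition measured. A log dose–response curve with [Leu5]enkephalin as standard was run on each ileum or vas preparation. Test-peptide IC50 values were normalized against that standard by a published procedure. Mean of three determinations ±SEM.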

Cavia porcellus [2] = organism: Cavia porcellus; assay: Tested for inhibition of electrically evoked contractions of the guinea pig ileum(GPI).; format: functional; procedure, shortened: as §1
Cavia porcellus [3] = organism: Cavia porcellus; assay: Tested for sensitivity to naloxone in the guinea pig ileum assay.; format: functional
Procedure, shortened: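 Electrically stimulated guinea pig ileum. IC50 was determined with and without a fixed 5 nM naloxone. Ke for naloxone as antagonist was derived from the ratio of those IC50 values.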

NC(=O)[C@@H]1CCCNC(=O)C[C@@H](NC(=O)[C@@H](N)Cc2ccc(O)cc2)C(=O)N[C@@H](Cc2ccccc2)C(=O)N[C@H](C(N)=O)CCCNC(=O)C[C@@H](NC(=O)[C@@H](N)Cc2ccc(O)cc2)C(=O)N[C@@H](Cc2ccccc2)C(=O)N1 [listing 1 of 2 here] showed a Ki (Mu-type opioid receptor) of 85.9 nM, a Ki [1] of 129 nM and an IC50 (Mus musculus) of 579 nM. The IC50 (Cavia porcellus [2]) was 1160 nM.
Compound NC(=O)[C@@H]1CCC(=O)NCCCC[C@@H](NC(=O)[C@@H](N)Cc2ccc(O)cc2)C(=O)N[C@@H](Cc2ccccc2)C(=O)N1 [listing 1 of 2 here] has a Ke (Cavia porcellus [3]) of 1.8 nM.
For NC(=O)[C@@H]1CCC(=O)NCCC[C@@H](NC(=O)[C@@H](N)Cc2ccc(O)cc2)C(=O)NCC(=O)N1, the Ki (Mu-type opioid receptor) was 1760 nM, the Ki [1] was 4990 nM and the IC50 (Mus musculus) was > 40000 nM. It also gave an IC50 (Cavia porcellus [2]) of 8750 nM.
NC(=O)[C@@H]1CCCNC(=O)C[C@@H](NC(=O)[C@@H](N)Cc2ccc(O)cc2)C(=O)N[C@@H](Cc2ccccc2)C(=O)N[C@H](C(N)=O)CCCNC(=O)C[C@@H](NC(=O)[C@@H](N)Cc2ccc(O)cc2)C(=O)N[C@@H](Cc2ccccc2)C(=O)N1 [listing 2 of 2 here] gave a Ke (Cavia porcellus [3]) of 1.62 nM.
In the case of NC(=O)[C@@H]1CC(=O)NCCC[C@@H](NC(=O)[C@@H](N)Cc2ccc(O)cc2)C(=O)N[C@@H](Cc2ccccc2)C(=O)N[C@H](C(N)=O)CC(=O)NCCC[C@@H](NC(=O)[C@@H](N)Cc2ccc(O)cc2)C(=O)N[C@@H](Cc2ccccc2)C(=O)N1 [listing 1 of 2 here], the Ke (Cavia porcellus [3]) is reported as 1.36 nM.
CC(C)C[C@@H]1NC(=O)[C@H](NC(=O)[C@@H](N)Cc2ccc(O)cc2)CCCNC(=O)C[C@@H](C(N)=O)NC1=O gave a Ki (Mu-type opioid receptor) of 6800 nM, a Ki [1] of 8160 nM and an IC50 (Mus musculus) of 40400 nM. The IC50 (Cavia porcellus [2]) was 5410 nM.
In the case of NC(=O)[C@@H]1CCCNC(=O)C[C@@H](NC(=O)[C@@H](N)Cc2ccc(O)cc2)C(=O)N[C@@H](Cc2ccccc2)C(=O)N1 (H-Y[dD]F[Orn]-NH2; lactam 2-4) [listing 1 of 2 here], the Ke (Cavia porcellus [3]) is reported as 1.28 nM.
With NC(=O)[C@@H]1CC(=O)NCCC[C@@H](NC(=O)[C@@H](N)Cc2ccc(O)cc2)C(=O)N[C@@H](Cc2ccccc2)C(=O)N[C@H](C(N)=O)CC(=O)NCCC[C@@H](NC(=O)[C@@H](N)Cc2ccc(O)cc2)C(=O)N[C@@H](Cc2ccccc2)C(=O)N1 [listing 2 of 2 here] the Ki (Mu-type opioid receptor) was 25.6 nM, the Ki [1] was 42.2 nM and the IC50 (Mus musculus) was 99.1 nM. The IC50 (Cavia porcellus [2]) was 111 nM.
Compound NC(=O)[C@@H]1CCC(=O)NCCCC[C@@H](NC(=O)[C@@H](N)Cc2ccc(O)cc2)C(=O)N[C@@H](Cc2ccccc2)C(=O)N1 [listing 2 of 2 here] has a Ki (Mu-type opioid receptor) of 1.43 nM, a Ki [1] of 4.36 nM and an IC50 (Mus musculus) of 5.21 nM. It also gave an IC50 (Cavia porcellus [2]) of 2.93 nM.
Compound NC(=O)[C@@H]1CCCCNC(=O)CC[C@@H](NC(=O)[C@@H](N)Cc2ccc(O)cc2)C(=O)N[C@@H](Cc2ccccc2)C(=O)N1 [listing 1 of 2 here] has a Ke (Cavia porcellus [3]) of 0.81 nM.
Compound NC(=O)[C@@H]1CCCNC(=O)C[C@@H](NC(=O)[C@@H](N)Cc2ccc(O)cc2)C(=O)N[C@@H](Cc2ccccc2)C(=O)N1 (H-Y[dD]F[Orn]-NH2; lactam 2-4) [listing 2 of 2 here] has an IC50 (Mus musculus) of 8570 nM and an IC50 (Cavia porcellus [2]) of 522 nM.
With NC(=O)[C@@H]1CCCCNC(=O)CC[C@@H](NC(=O)[C@@H](N)Cc2ccc(O)cc2)C(=O)N[C@@H](Cc2ccccc2)C(=O)N1 [listing 2 of 2 here] the Ki (Mu-type opioid receptor) was 0.994 nM, the Ki [1] was 49.3 nM and the IC50 (Mus musculus) was 101 nM. For the same compound, the IC50 (Cavia porcellus [2]) was 7.99 nM.
